The text below walks through data of ChEMBL document CHEMBL4177755, “Combating Drug-Resistant Fungi with Novel Imperfectly Amphipathic Palindromic Peptides” (J Med Chem, 2018).

The test system of assay [1] is Candida albicans. The assay is described as follows: Induction of cell wall permeabilization in Candida albicans cgmcc 2.2086 assessed as increase in NPN uptake by fluorescence spectrophotometric method. It counts as functional, organism-based. The procedure, abridged: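 Log-phase cells at OD600 0.2 in 5 mM HEPES (pH 7.4, 5 mM glucose) were preloaded with 10 μM NPN for 30 min, then peptide was added. Fluorescence (ex 350/em 420 nm) was followed until it plateaued and converted to % NPN uptake against initial and maximal fluorescence. Triplicate.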

Assay [2] concerns Lipopolysaccharide (LPS). The assay is described as follows: Binding affinity to Escherichia coli O111:B4 LPS by SPR spectroscopy. The procedure, abridged:
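Surface plasmon resonance with the peptide immobilized and LPS flowed over it at 3.125−25 μg/mL; binding recorded in response units (RU).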

In the case of H-RRIRIIIRIRR-NH2, the Activity result in assay [1] and in assay [2] was “Dose-dependent effect” in each case.
